According to ChEMBL document CHEMBL4330056, “Synthesis and Cytotoxic and Antiviral Profiling of Pyrrolo- and Furo-Fused 7-Deazapurine Ribonucleosides” (J Med Chem, 2018):
Active and inactive are the calls of the source. The rule behind the calls is not given here.

Assays:
[1] = system: BJ; test: Antiproliferative activity against human BJ cells after 3 days by MTS assay; conditions: 72 h
[2] = Cytotoxicity against human Hep2 cells assessed as reduction in cell viability after 3 days by CellTiter-Glo assay; format: cell-based; conditions: HEp-2 cells
[3] = system: Coxsackievirus B3; test: Antiviral activity against Human coxsackie B3 Nancy infected in human HeLa cells assessed as inhibited virus-induced cytopathic effect incubated for 2 days by XTT assay; format: functional, organism-based
[4] = system: U2OS; test: Antiproliferative activity against human U2OS cells after 3 days by MTS assay; format: functional, cell-based; conditions: 72 h
[5] = system: MRC5; test: Antiproliferative activity against human MRC5 cells after 3 days by MTS assay; conditions: MRC5, 72 h
[6] = system: A549; test: Antiproliferative activity against human A549 cells after 3 days by MTS assay; format: functional, cell-based; conditions: A549, 72 h
[7] = molecular target: T1, Adenosine kinase (Homo sapiens, UniProt P55263); test: Substrate activity at recombinant human ADK assessed as compound phosphorylation at 50 uM after 20 mins in presence of [3H]-adenosine by UPLC; format: ADME
T1 sequence (P55263 whole entry): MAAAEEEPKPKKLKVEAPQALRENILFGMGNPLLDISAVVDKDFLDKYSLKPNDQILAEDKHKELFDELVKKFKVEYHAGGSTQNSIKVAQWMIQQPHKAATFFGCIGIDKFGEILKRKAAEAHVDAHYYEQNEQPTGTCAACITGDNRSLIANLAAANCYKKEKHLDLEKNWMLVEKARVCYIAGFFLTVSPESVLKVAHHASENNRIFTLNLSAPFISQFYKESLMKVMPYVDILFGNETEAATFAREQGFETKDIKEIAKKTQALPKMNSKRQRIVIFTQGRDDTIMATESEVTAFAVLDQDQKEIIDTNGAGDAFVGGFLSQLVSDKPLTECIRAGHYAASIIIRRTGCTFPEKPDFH

[8] = system: Human orthopneumovirus; test: Antiviral activity against Human respiratory syncytial virus A2 infected in Hep2 cells assessed as reduction in virus-induced cytopathic effect incubated for 4 days by CellTiter-Glo viability reagent based assay; format: functional, organism-based
[9] = system: HL-60; test: Antiproliferative activity against human HL60 cells after 72 hrs by XTT assay; format: functional, cell-based; conditions: HL-60, 72 h
[10] = Antiproliferative activity against human K562-TAX cells after 3 days by MTS assay; format: functional, cell-based; conditions: 72 h
[11] = system: Hepatitis C virus; test: Antiviral activity against Hepatitis C virus genotype 1b infected in human Huh-luc replicon cells after 3 days by luciferase assay; format: functional, organism-based, Hepacivirus hominis; conditions: subtype 1b, 72 h
[12] = system: K562; test: Antiproliferative activity against human K562 cells after 3 days by MTS assay; format: functional, cell-based; conditions: K562, 72 h
[13] = system: dengue virus type 2; test: Antiviral activity against Dengue virus 2 Thailand/16681/84 infected in African green monkey Vero cells assessed as inhibition of virus replication incubated for 3 days by fluorescence microscopy; format: functional, organism-based
[14] = system: CCRF-CEM; test: Antiproliferative activity against human CCRF-CEM cells after 3 days by MTS assay; format: functional, cell-based; conditions: 72 h
[15] = system: HepG2; test: Antiproliferative activity against human HepG2 cells after 72 hrs by XTT assay; format: functional, cell-based; conditions: HepG2, 72 h
[16] = system: Hepatitis C virus; test: Antiviral activity against Hepatitis C virus genotype 2a infected in human Huh-luc replicon cells after 3 days by luciferase assay; format: functional, organism-based, Hepacivirus hominis; conditions: subtype 2a, 72 h
[17] = system: Human alphaherpesvirus 1; test: Antiviral activity against human herpesvirus 1 HF infected in African green monkey Vero cells assessed as inhibited virus-induced cytopathic effect incubated for 3 days by XTT assay; format: functional, organism-based
[18] = system: Influenza A virus; test: Antiviral activity against Influenza A virus (A/Mexico/4108/2009(H1N1)) infected in MDCK cells assessed as inhibited virus-induced cytopathic effect incubated for 2 days by XTT assay; format: functional, organism-based
[19] = system: HeLa S3; test: Antiproliferative activity against human HeLaS3 cells after 72 hrs by XTT assay; format: functional, cell-based; conditions: HeLa S3, 72 h
[20] = system: HCT-116; test: Antiproliferative activity against p53 gene knocked out human HCT116 cells after 3 days by MTS assay; format: functional, cell-based; conditions: HCT-116, 72 h
[21] = molecular target: T1, Adenosine kinase; test: Inhibition of recombinant human ADK using [3H]-adenosine as substrate after 20 mins by TLC scanner-based analysis relative to control
In short: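 ADK inhibition: 50 μM adenosine substrate with 10 μM test compound and 97 ng enzyme, 20 min at 37 °C.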

[22] = system: HCT-116; test: Antiproliferative activity against human HCT116 cells after 3 days by MTS assay; format: functional, cell-based; conditions: HCT-116, 72 h
[23] = Antiproliferative activity against human CEM-DNR-bulk cells after 3 days by MTS assay; conditions: 72 h

| SMILES | IC50 [1] [µM] | CC50 at 72 h [2] [µM] | Activity [3] | IC50 [4] [µM] | IC50 [5] [µM] | IC50 [6] [µM] | Activity [7] [%] | Activity [8] | IC50 [9] [µM] | IC50 [10] [µM] | EC50 [11] [µM] | IC50 [12] [µM] | Activity [13] | IC50 [14] [µM] | IC50 [15] [µM] | EC50 [16] [µM] | Activity [17] | Activity [18] | IC50 [19] [µM] | IC50 [20] [µM] | other results |
| --- | --- | --- | --- | --- | --- | --- | --- | --- | --- | --- | --- | --- | --- | --- | --- | --- | --- | --- | --- | --- | --- |
| CN(C)c1ncnc2c1c1ccn(C)c1n2[C@@H]1O[C@H](CO)[C@@H](O)[C@H]1O | > 50 | > 44.4 | inactive | > 50 | > 50 | > 50 | 0 | inactive | > 50 | > 50 | > 44.4 | > 50 | inactive | > 50 | > 50 | > 44.4 | inactive | inactive | > 50 | > 50 | IC50 [21]: > 10 µM; IC50 [22]: > 50 µM; IC50 [23]: > 50 µM |
| Cn1ccc2c1c1c(N)ncnc1n2[C@@H]1O[C@H](CO)[C@@H](O)[C@H]1O | > 50 | 40.9 to 44.4 | inactive | 50 | > 50 | > 50 | 68 | inactive | 2.29 | > 50 | 0.46 | > 50 | inactive | 50 | > 50 | 0.22 | inactive | inactive | > 50 | > 50 | IC50 [21]: > 10 µM; IC50 [22]: > 50 µM; IC50 [23]: > 50 µM |
| Nc1ncnc2c1c1occc1n2[C@@H]1O[C@H](CO)[C@@H](O)[C@H]1O | > 50 | > 44.4 | inactive | 7.09 | > 50 | > 50 | 75 | inactive | 0.51 | 50 | 0.3 | 6.04 | inactive | > 50 | 4.51 | 0.33 | inactive | inactive | 1.71 | > 50 | IC50 [21]: > 10 µM; IC50 [22]: 48.4 µM; IC50 [23]: > 50 µM |
| OC[C@H]1O[C@@H](n2c3ccoc3c3c(-c4ccoc4)ncnc32)[C@H](O)[C@@H]1O | 0.52 | > 44.4 | inactive | 0.64 | > 50 | > 50 | 38 | inactive | 1.92 | 9.78 | 0.78 | 0.42 | inactive | 0.21 | 6.71 | > 44.4 | inactive | inactive | 13.1 | 10.7 | IC50 [21]: > 10 µM; IC50 [22]: 12.1 µM; IC50 [23]: > 50 µM |
| OC[C@H]1O[C@@H](n2c3ccoc3c3c(-c4ccco4)ncnc32)[C@H](O)[C@@H]1O | > 50 | > 44.4 | inactive | 4.21 | > 50 | > 50 | 34 | inactive | 2.55 | 7.01 | 0.17 | 7.03 | inactive | 0.45 | > 50 | > 44.4 | inactive | inactive | > 50 | > 50 | IC50 [21]: 3.94 µM; IC50 [22]: > 50 µM; IC50 [23]: > 50 µM |
| Cn1ccc2c3c(N)ncnc3n([C@@H]3O[C@H](CO)[C@@H](O)[C@H]3O)c21 | > 50 | 34.6 to 44.4 | inactive | > 50 | > 50 | > 50 | 0 | inactive | > 50 | > 50 | 27.3 | > 50 | inactive | > 50 | > 50 | 33.9 | inactive | inactive | > 50 | > 50 | IC50 [21]: > 10 µM; IC50 [22]: > 50 µM; IC50 [23]: > 50 µM |
| Cn1ccc2c3c(-c4ccoc4)ncnc3n([C@@H]3O[C@H](CO)[C@@H](O)[C@H]3O)c21 | > 50 | > 44.4 | inactive | > 50 | > 50 | > 50 | 0 | inactive | > 50 | > 50 | 16.5 | > 50 | inactive | > 50 | > 50 | > 44.4 | inactive | inactive | > 50 | > 50 | IC50 [21]: > 10 µM; IC50 [22]: > 50 µM; IC50 [23]: > 50 µM |
| Nc1ncnc2c1ncn2[C@@H]1O[C@H](CO)[C@@H](O)[C@H]1O [ADENOSINE] |  |  |  |  |  |  | 73 |  |  |  |  |  |  |  |  |  |  |  |  |  |  |
| COc1ncnc2c1c1ccn(C)c1n2[C@@H]1O[C@H](CO)[C@@H](O)[C@H]1O | > 50 | > 44.4 | inactive | > 50 | > 50 | > 50 | 0 | inactive | > 50 | > 50 | > 44.4 | > 50 | inactive | > 50 | > 50 | > 44.4 | inactive | inactive | > 50 | > 50 | IC50 [21]: > 10 µM; IC50 [22]: > 50 µM; IC50 [23]: > 50 µM |
| Cn1ccc2c1c1c(Cl)ncnc1n2[C@@H]1O[C@H](CO)[C@@H](O)[C@H]1O | 1.2 | > 44.4 | inactive | 0.62 | 50 | 2.99 | 77 | inactive | 0.06 | 50 | 0.37 | 0.18 | inactive | 0.06 | 0.16 | 0.06 | inactive | inactive | 0.57 | 0.15 | IC50 [21]: > 10 µM; IC50 [22]: 0.17 µM; IC50 [23]: 50 µM |
| Cc1ncnc2c1c1ccn(C)c1n2[C@@H]1O[C@H](CO)[C@@H](O)[C@H]1O | > 50 | > 44.4 | inactive | > 50 | > 50 | > 50 | 0 | inactive | > 50 | > 50 | > 44.4 | > 50 | inactive | > 50 | > 50 | > 44.4 | inactive | inactive | > 50 | > 50 | IC50 [21]: > 10 µM; IC50 [22]: > 50 µM; IC50 [23]: > 50 µM |
| Cn1ccc2c1c1c(-c3cc4ccccc4o3)ncnc1n2[C@@H]1O[C@H](CO)[C@@H](O)[C@H]1O | > 50 | 26.9 to 44.4 | inactive | 43.9 | > 50 | > 50 | 0 | inactive | > 50 | 29.3 | 1.6 | > 50 | inactive | 16.5 | > 50 | 32.5 | inactive | inactive | > 50 | 47.5 | IC50 [21]: 0.3 µM; IC50 [22]: 46.2 µM; IC50 [23]: 29.8 µM |
| CC(C)C(=O)OC[C@H]1O[C@@H](n2ccc(N)nc2=O)[C@](C)(F)[C@@H]1OC(=O)C(C)C [MERICITABINE] |  | > 44.4 |  |  |  |  |  |  |  |  |  |  |  |  |  |  |  |  |  |  |  |
